Converted amounts (≈) assume the structure as drawn.
Columns and labels:
Mus musculus [1] = test: In vivo inhibition of gamma secretase in mouse increase in Abeta38 levels in brain at 30 mg/kg, po measured after 4 hrs relative to control; parameters: scale not given: the % may be the effect or the level left
[2] = Toxicity in dog assessed as effect on ALT level at 10 mg/kg, po; type: organism-based, Canis lupus familiaris; conditions: in vivo
How it was run: (§1)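 Single oral 10 mg/kg dose in dog; behaviour and appearance observed; plasma liver enzymes ALT and AST monitored.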

[3] = Toxicity in dog assessed as effect on behavior at 10 mg/kg, po; type: organism-based, Canis lupus familiaris; conditions: in vivo
How it was run: as §1

Mus musculus [4] = test: In vivo inhibition of gamma secretase in mouse assessed as assessed as reduction in Abeta42 levels in brain at 30 mg/kg, po measured after 4 hrs relative to control; type: functional
[5] = Fraction of unbound in rat brain
[6] = Metabolic stability in dog liver microsomes assessed as compound metabolism at 1 uM incubated for 15 mins; type: ADME, Canis lupus familiaris, Microsome; conditions: read-out: Drug metabolism
How it was run: (§2)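 Compound at 1 μM incubated 15 min with human, mouse or dog liver microsomes; percent metabolized reported.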

[7] = Ratio of drug concentration in brain to plasma of mouse at 30 mg/kg, po measured after 4 hrs by LC/MS/MS method; type: ADME, organism-based; conditions: read-out: BPR
How it was run: (§3)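 Mice dosed orally at 30 mg/kg; plasma and brain sampled 4 h post-dose; compound quantified by qualified research LC–MS/MS; brain/plasma ratio at 4 h.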

Canis familiaris [8] = test: In vivo inhibition of gamma secretase in dog assessed as assessed as reduction in Abeta42 levels in cerebrospinal fluid at 10 mg/kg, po measured after 8 hrs relative to control; conditions: Canis lupus familiaris
[9] = Toxicity in dog assessed as effect on appearance at 10 mg/kg, po; type: organism-based, Canis lupus familiaris; conditions: in vivo
How it was run: as §1

Cytochrome P450 2C8 = molecular target: T1, Cytochrome P450 2C8 (Homo sapiens, UniProt P10632); test: Inhibition of CYP2C8 (unknown origin); type: ADME
T1 sequence (P10632 whole entry): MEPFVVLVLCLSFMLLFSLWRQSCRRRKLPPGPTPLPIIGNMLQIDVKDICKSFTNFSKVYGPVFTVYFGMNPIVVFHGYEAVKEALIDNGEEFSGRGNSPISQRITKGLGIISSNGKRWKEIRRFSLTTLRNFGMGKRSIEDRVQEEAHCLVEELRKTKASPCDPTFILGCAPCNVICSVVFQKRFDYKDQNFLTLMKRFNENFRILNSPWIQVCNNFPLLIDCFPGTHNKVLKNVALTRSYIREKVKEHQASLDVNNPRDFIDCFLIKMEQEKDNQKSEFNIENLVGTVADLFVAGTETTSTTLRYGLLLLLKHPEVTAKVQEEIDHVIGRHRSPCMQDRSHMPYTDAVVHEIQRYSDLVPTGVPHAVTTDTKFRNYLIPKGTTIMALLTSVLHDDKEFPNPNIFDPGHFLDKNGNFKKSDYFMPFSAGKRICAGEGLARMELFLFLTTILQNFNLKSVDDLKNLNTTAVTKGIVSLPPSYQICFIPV

[10] = Metabolic stability in human liver microsomes assessed as compound metabolism at 1 uM incubated for 15 mins; type: ADME, Microsome; conditions: read-out: Drug metabolism
How it was run: as §2

Gamma-secretase = test: Inhibition of gamma secretase in human SKNBE2 cells expressing human APP695 assessed as reduction in Abeta42 levels incubated for 18 hrs by sandwich ELISA
Cytochrome P450 1A2 = molecular target: T2, Cytochrome P450 1A2 (Homo sapiens, UniProt P05177); test: Inhibition of CYP1A2 (unknown origin); type: ADME
T2 sequence (P05177 whole entry): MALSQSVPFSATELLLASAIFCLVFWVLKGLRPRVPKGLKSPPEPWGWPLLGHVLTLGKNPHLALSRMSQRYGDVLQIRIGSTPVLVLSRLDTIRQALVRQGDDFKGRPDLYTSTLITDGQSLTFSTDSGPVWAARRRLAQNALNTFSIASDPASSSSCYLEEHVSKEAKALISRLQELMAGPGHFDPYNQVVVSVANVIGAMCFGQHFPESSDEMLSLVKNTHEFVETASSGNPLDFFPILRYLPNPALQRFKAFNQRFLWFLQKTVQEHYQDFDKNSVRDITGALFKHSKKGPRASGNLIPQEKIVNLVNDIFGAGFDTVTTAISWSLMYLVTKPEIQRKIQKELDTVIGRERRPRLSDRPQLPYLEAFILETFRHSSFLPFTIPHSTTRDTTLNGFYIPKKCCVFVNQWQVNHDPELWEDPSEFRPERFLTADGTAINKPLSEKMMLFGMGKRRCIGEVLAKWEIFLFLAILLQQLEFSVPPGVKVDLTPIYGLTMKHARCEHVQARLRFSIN

[11] = Free drug concentration in mouse brain; type: ADME, tissue-based; conditions: in vivo
How it was run: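 Free brain concentration calculated as fu,b × total brain level (μM), mouse 30 mg/kg p.o., 4 h.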

[12] = Lipophilicity, log P of the compound; type: physicochemical; conditions: octanol/water
[13] = Inhibition of gamma secretase in mouse Neuro2 cells expressing endogenous levels of amyloid precursor protein assessed as reduction in Abeta42 levels incubated for 18 hrs by sandwich ELISA; type: cell-based
How it was run: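 IC50 as concentration reducing Aβ42 by 50%; mean of at least 2 determinations; mouse assay.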

[14] = Drug concentration in mouse plasma at 30 mg/kg, po measured after 4 hrs by LC/MS/MS method; type: ADME, organism-based
How it was run: as §3

[15] = Drug concentration in mouse brain at 30 mg/kg, po measured after 4 hrs by LC/MS/MS method; type: ADME, organism-based; conditions: read-out: Drug uptake
How it was run: as §3

Canis familiaris [16] = test: In vivo inhibition of gamma secretase in dog assessed as assessed as increase in Abeta38 levels in CSF at 10 mg/kg, po measured after 8 hrs relative to control; type: functional, Canis lupus familiaris; parameters: scale not given: the % may be the effect or the level left
Cytochrome P450 3A4 = Cytochrome P450 3A4 (Homo sapiens, UniProt P08684); test: Inhibition of CYP3A4 (unknown origin) using midazolam; type: ADME
[17] = Tmax in dog at 10 mg/kg, po; type: ADME, organism-based, Canis lupus familiaris; conditions: in vivo
How it was run: (§4)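 Dogs given single oral 10 mg/kg dose; plasma concentration followed to obtain Cmax and time of Cmax.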

hERG (KCNH2) = hERG (KCNH2) (Homo sapiens, UniProt Q12809); test: Inhibition of human ERG assessed as inhibition of IKr current at 3 uM by patch express assay
How it was run: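 Human ERG: percent inhibition of IKr current at 3 μM.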

Cytochrome P450 2C19 = Cytochrome P450 2C19 (Homo sapiens, UniProt P33261); test: Inhibition of CYP2C19 (unknown origin); type: ADME
[18] = Kinetic solubility of the compound in pH 7.4 buffer; type: physicochemical; conditions: read-out: Kinetic_solubility
[19] = Metabolic stability in mouse liver microsomes assessed as compound metabolism at 1 uM incubated for 15 mins; type: ADME, Microsome; conditions: read-out: Drug metabolism
How it was run: as §2

[20] = molecular target: Voltage-gated inwardly rectifying potassium channel KCNH2 (Homo sapiens, UniProt Q12809); test: Inhibition of human ERG by receptor binding assay
How it was run: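 Receptor binding on human hERG channel; IC50 reported.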

Cytochrome P450 2D6 = Cytochrome P450 2D6 (Homo sapiens, UniProt P10635); test: Inhibition of CYP2D6 (unknown origin); type: ADME
Cytochrome P450 2C9 = Cytochrome P450 2C9 (Homo sapiens, UniProt P11712); test: Inhibition of CYP2C9 (unknown origin); type: ADME
[21] = Cmax in dog at 10 mg/kg, po after 1.6 hrs; type: ADME, organism-based, Canis lupus familiaris; parameters: dose 10 mg/kg, route oral; conditions: in vivo
How it was run: as §4

[22] = Toxicity in dog assessed as effect on AST level at 10 mg/kg, po; type: organism-based, Canis lupus familiaris; conditions: in vivo
How it was run: as §1

Cytochrome P450 2D6, sequence (P10635 whole entry): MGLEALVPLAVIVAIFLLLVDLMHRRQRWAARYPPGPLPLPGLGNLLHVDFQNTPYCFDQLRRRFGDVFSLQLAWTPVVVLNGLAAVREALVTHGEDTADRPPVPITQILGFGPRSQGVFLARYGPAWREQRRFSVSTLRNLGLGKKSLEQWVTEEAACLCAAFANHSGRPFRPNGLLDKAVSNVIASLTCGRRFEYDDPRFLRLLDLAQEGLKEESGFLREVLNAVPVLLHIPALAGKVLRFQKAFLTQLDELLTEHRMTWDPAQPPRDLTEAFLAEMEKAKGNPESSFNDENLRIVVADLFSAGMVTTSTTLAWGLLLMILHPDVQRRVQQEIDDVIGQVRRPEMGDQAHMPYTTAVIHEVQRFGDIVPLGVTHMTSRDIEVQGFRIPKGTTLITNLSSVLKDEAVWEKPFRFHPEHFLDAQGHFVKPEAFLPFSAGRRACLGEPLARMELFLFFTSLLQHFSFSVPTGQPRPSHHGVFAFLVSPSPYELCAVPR
Cytochrome P450 2C9, sequence (P11712 whole entry): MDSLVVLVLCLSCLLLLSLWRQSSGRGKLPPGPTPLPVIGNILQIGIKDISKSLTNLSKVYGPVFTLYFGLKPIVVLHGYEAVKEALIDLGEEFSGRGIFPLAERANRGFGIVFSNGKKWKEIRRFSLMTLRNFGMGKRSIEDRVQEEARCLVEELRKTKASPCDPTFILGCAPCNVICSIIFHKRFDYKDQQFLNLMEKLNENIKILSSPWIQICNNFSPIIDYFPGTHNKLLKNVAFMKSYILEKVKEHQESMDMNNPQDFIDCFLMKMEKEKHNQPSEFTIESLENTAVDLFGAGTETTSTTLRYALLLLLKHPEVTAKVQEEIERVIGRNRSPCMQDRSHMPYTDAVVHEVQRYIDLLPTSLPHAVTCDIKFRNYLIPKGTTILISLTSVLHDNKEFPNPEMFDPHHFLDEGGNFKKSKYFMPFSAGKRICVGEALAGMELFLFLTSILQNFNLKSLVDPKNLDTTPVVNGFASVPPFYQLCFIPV
Cytochrome P450 2C19, sequence (P33261 whole entry): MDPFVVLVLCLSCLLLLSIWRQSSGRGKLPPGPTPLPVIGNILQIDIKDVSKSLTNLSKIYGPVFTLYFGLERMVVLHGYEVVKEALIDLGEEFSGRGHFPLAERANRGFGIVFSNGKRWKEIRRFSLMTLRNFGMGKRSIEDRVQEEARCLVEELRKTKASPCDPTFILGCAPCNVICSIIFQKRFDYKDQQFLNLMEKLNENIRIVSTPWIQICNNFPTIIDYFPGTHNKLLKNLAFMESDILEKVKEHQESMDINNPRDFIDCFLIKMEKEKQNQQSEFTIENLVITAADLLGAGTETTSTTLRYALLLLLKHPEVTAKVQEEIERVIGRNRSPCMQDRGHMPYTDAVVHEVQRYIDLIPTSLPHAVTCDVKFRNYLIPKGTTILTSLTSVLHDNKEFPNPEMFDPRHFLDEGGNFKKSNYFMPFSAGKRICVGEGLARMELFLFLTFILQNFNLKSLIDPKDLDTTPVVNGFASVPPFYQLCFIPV
Voltage-gated inwardly rectifying potassium channel KCNH2, sequence (Q12809 whole entry): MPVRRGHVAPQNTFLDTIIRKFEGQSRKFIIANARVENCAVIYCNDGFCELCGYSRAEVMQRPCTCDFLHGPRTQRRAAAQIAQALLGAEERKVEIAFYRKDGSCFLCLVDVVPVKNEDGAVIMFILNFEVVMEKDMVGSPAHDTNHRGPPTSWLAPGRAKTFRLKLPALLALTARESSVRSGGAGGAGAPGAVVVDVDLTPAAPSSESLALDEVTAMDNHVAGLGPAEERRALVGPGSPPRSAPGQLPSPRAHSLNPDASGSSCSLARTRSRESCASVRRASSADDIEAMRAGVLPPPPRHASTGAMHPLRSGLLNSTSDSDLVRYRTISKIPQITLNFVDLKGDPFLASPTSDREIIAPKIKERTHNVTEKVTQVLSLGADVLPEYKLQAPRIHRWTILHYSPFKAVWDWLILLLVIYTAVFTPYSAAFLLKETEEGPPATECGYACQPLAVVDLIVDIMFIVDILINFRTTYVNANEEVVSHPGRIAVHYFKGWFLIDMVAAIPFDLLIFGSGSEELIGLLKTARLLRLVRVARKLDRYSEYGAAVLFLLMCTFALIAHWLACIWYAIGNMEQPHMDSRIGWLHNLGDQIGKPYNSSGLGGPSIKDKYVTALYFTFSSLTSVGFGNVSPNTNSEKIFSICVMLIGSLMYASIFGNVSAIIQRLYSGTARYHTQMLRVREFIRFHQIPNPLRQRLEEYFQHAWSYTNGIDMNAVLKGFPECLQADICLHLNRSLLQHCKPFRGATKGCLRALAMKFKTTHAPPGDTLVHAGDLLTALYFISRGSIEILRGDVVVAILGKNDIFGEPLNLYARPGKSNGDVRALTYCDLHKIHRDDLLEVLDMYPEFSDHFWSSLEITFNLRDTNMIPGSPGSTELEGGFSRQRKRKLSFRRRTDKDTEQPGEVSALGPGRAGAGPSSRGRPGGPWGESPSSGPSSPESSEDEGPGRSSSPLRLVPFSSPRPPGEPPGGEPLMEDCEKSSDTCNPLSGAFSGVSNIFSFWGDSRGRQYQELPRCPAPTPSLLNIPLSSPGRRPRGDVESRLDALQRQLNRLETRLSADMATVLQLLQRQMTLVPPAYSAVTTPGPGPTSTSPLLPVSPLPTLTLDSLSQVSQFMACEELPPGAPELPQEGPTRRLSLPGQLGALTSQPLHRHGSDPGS
hERG (KCNH2), sequence (Q12809 whole entry): as above
Cytochrome P450 3A4, sequence (P08684 whole entry): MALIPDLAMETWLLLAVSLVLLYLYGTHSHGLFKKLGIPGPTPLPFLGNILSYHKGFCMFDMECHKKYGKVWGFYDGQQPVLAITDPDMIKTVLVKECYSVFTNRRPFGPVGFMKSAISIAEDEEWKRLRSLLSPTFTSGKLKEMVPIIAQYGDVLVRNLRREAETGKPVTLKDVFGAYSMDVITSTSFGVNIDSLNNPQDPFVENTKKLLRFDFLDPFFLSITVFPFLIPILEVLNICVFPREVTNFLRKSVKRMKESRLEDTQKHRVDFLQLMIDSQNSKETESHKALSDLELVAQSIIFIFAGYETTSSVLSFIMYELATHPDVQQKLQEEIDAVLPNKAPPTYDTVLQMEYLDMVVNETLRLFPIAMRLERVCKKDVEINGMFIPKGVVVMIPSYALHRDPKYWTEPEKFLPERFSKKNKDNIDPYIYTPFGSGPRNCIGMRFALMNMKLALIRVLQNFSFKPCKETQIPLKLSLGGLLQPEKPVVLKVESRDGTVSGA

Q: Which Activity (Mus musculus [1]) does the source give for `COc1c(C#N)ccc2[nH]c(-c3cn4c(n3)[C@H](c3cccc(F)c3C)OCC4)cc12` here?
A: 40%

Q: What about the Activity [2] of the same molecule?
A: Non-Toxic

Q: What about the Activity [3] of the same molecule?
A: Non-Toxic

Q: What about the inhibition in vivo at 30 mg/kg (Mus musculus [4]) of the same molecule?
A: 66%

Q: And the Fu [5]?
A: 0.22%

Q: What about the metabolised at 0.25 h, 1 µM [6] of the same molecule?
A: 29%

Q: What about the Kp at 4 h [7] of the same molecule?
A: 1.46

Q: And the inhibition in vivo at 10 mg/kg (Canis familiaris [8])?
A: 37%

Q: What about the Activity [9] of the same molecule?
A: Non-Toxic

Q: What about the IC50 (Cytochrome P450 2C8) of the same molecule?
A: 1.3 µM

Q: What about the metabolised at 0.25 h, 1 µM [10] of the same molecule?
A: 18%

Q: What about the IC50 (Gamma-secretase) of the same molecule?
A: 0.014 µM

Q: And the IC50 (Cytochrome P450 1A2)?
A: > 10 µM

Q: What about the “Drug uptake(free)” value [11] of the same molecule?
A: 0.026 µM

Q: What about the logP [12] of the same molecule?
A: 4.19

Q: And the IC50 [13]?
A: 0.017 µM

Q: What about the concentration at 4 h [14] of the same molecule?
A: 8.2 to 12.1 µM

Q: And the concentration at 4 h [15]?
A: 8.25 to 12 µM

Q: What about the Activity (Canis familiaris [16]) of the same molecule?
A: 40%

Q: What about the IC50 (Cytochrome P450 3A4) of the same molecule?
A: > 10 µM

Q: What about the Tmax [17] of the same molecule?
A: 1.6 h

Q: And the inhibition at 3 µM (hERG (KCNH2))?
A: 31%

Q: And the IC50 (Cytochrome P450 2C19)?
A: 8.3 µM

Q: And the solubility kinetic [18]?
A: 6 µM (≈ 2.41 µg/mL)

Q: And the metabolised at 0.25 h, 1 µM [19]?
A: 27%

Q: What about the IC50 [20] of the same molecule?
A: 5.29 µM

Q: What about the IC50 (Cytochrome P450 2D6) of the same molecule?
A: 9.8 µM

Q: And the IC50 (Cytochrome P450 2C9)?
A: 5.9 µM

Q: What about the Cmax [21] of the same molecule?
A: 2.4 µM

Q: What about the Activity [22] of the same molecule?
A: Non-Toxic

From ChEMBL document CHEMBL4387734, “Design and synthesis of a novel series of cyanoindole derivatives as potent γ-secretase modulators” (Bioorg Med Chem Lett, 2019)
